Assay results: ChEMBL document CHEMBL4049390, “Combination of amino acid/dipeptide with ligustrazine-betulinic acid as antitumor agents” (Eur J Med Chem, 2017)

Experiments:
HepG2 = experiment: Antiproliferative activity against human HepG2 cells after 72 hrs by MTT assay; assay type: functional, cell-based; details: HepG2, 72 h
Outline: (§1)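 MTT assay. Log-phase cells were seeded at 3×10^3 cells/well and left overnight, then exposed to serial dilutions of compound (DMSO solutions) for 72 h in RPMI 1640 with 10% heat-inactivated FBS at 37 °C, 5% CO2. MTT (5 mg/mL, 20 µL) was added for 4 h at 37 °C and the formazan dissolved in DMSO. A490 was read. % inhibition = (1 − sample OD/control OD)×100; IC50 is the 50% growth-inhibition concentration. Triplicates, n = 3 independent experiments.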

HT-29 = experiment: Antiproliferative activity against human HT-29 cells after 72 hrs by MTT assay; assay type: functional, cell-based; details: HT-29, 72 h; outline: as §1
HeLa [1] = experiment: Antiproliferative activity against human HeLa cells after 72 hrs by MTT assay; assay type: functional, cell-based; outline: as §1
BGC-823 = experiment: Antiproliferative activity against human BGC823 cells after 72 hrs by MTT assay; assay type: functional, cell-based; details: BGC-823, 72 h; outline: as §1
A549 = experiment: Antiproliferative activity against human A549 cells after 72 hrs by MTT assay; assay type: functional, cell-based; details: A549, 72 h; outline: as §1
MDCK = experiment: Antiproliferative activity against MDCK cells after 72 hrs by MTT assay; assay type: cell-based; details: Canis lupus familiaris; outline: as §1
[2] = Therapeutic index, ratio of IC50 for MDCK cells to IC50 for human HepG2 cells
Outline: (§2)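 Ratios were calculated from MTT IC50 values (72 h exposure, A490 read-out, n = 3). Potency index = cisplatin IC50 / compound IC50. Therapeutic index = MDCK IC50 / tumour-line IC50.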

[3] = Therapeutic index, ratio of IC50 for MDCK cells to IC50 for human HT-29 cells; outline: as §2
HeLa [4] = experiment: Therapeutic index, ratio of IC50 for MDCK cells to IC50 for human HeLa cells; outline: as §2
[5] = Therapeutic index, ratio of IC50 for MDCK cells to IC50 for human BGC823 cells; outline: as §2
[6] = Therapeutic index, ratio of IC50 for MDCK cells to IC50 for human A549 cells; outline: as §2

IC50 (HepG2) [µM]	IC50 (HT-29) [µM]	IC50 (HeLa [1]) [µM]	IC50 (BGC-823) [µM]	IC50 (A549) [µM]	Structure (SMILES)	IC50 (MDCK) [µM]	Ratio IC50 [2]	Ratio IC50 [3]	Ratio IC50 (HeLa [4])	Ratio IC50 [5]	Ratio IC50 [6]
3.39	3.56	2.33	2.52	4.08	C=C(C)[C@@H]1CC[C@]2(C(=O)OCc3nc(C)c(C)nc3C)CC[C@]3(C)[C@H](CC[C@@H]4[C@@]5(C)CC[C@H](OC(=O)[C@H](C)NC(=O)[C@@H]6CCCN6)C(C)(C)[C@@H]5CC[C@]43C)[C@@H]12	> 40	>10	>10	>10	>10	>10
2.17	4.38	5.57	1.49	2.45	C=C(C)[C@@H]1CC[C@]2(C(=O)OCc3nc(C)c(C)nc3C)CC[C@]3(C)[C@H](CC[C@@H]4[C@@]5(C)CC[C@H](OC(=O)[C@H](C)NC(=O)CN)C(C)(C)[C@@H]5CC[C@]43C)[C@@H]12	> 40	>10	>10	>10	>10	>10
2.39	2.64	2.62	2.16	1.26	C=C(C)[C@@H]1CC[C@]2(C(=O)OCc3nc(C)c(C)nc3C)CC[C@]3(C)[C@H](CC[C@@H]4[C@@]5(C)CC[C@H](OC(=O)[C@@H](N)CCCCN)C(C)(C)[C@@H]5CC[C@]43C)[C@@H]12	> 40	>10	>10	>10	>10	>10
